As usually defined, the IC50 is the concentration needed to halve the response being measured.

Consider four molecules from ChEMBL document CHEMBL4680235, “Structure-based discovery of novel 4-(2-fluorophenoxy)quinoline derivatives as c-Met inhibitors using isocyanide-involved multicomponent reactions” (Eur J Med Chem, 2020).

The target of assay [1] is Hepatocyte growth factor receptor (Homo sapiens, UniProt P08581). The assay can be described thus: Inhibition of c-MET (unknown origin) using poly (Glu, Tyr) 4:1 as substrate measured after 30 mins by HTRF assay. (TR-FRET usually uses a lanthanide donor and a delayed reading to cut background.)
Chain of Hepatocyte growth factor receptor (P08581 whole entry): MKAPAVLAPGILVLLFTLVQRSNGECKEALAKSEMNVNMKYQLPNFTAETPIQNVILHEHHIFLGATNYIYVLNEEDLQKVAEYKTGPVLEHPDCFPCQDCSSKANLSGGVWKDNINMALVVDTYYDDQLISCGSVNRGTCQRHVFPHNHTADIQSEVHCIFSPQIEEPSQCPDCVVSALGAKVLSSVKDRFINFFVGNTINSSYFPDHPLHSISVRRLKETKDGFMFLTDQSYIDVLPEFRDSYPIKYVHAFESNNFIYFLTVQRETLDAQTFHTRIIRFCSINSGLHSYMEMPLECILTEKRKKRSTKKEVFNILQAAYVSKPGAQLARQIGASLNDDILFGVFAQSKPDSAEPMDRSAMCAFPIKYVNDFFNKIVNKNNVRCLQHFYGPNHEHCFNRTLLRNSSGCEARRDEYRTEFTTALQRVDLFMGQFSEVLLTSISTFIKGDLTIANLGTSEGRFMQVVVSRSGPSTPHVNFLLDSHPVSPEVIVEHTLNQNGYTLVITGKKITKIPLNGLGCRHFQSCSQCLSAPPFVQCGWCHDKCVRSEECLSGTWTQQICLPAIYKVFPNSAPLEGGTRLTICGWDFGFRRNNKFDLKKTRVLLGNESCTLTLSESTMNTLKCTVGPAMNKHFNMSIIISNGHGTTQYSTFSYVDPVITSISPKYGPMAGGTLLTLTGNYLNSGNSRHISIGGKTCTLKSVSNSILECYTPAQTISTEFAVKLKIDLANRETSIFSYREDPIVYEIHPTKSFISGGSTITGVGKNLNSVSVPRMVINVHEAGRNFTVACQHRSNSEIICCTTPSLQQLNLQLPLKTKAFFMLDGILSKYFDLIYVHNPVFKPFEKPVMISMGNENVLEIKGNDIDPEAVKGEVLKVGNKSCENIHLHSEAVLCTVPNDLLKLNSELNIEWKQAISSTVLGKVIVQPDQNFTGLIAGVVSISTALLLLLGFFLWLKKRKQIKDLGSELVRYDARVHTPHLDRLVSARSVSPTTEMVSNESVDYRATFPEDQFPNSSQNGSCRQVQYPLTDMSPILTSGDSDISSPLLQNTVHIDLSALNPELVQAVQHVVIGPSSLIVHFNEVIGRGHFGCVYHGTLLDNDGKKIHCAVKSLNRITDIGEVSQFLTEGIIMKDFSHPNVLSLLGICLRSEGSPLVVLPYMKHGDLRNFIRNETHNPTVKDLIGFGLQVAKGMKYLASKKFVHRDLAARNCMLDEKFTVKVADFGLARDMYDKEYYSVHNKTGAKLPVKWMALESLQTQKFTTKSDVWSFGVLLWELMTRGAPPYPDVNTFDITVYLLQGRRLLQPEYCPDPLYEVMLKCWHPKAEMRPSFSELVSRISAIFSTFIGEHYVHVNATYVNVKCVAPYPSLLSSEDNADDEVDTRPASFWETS
For assay [2], the target named is T1, Receptor-type tyrosine-protein kinase FLT3 (Homo sapiens, UniProt P36888).
T1 sequence (P36888 whole entry): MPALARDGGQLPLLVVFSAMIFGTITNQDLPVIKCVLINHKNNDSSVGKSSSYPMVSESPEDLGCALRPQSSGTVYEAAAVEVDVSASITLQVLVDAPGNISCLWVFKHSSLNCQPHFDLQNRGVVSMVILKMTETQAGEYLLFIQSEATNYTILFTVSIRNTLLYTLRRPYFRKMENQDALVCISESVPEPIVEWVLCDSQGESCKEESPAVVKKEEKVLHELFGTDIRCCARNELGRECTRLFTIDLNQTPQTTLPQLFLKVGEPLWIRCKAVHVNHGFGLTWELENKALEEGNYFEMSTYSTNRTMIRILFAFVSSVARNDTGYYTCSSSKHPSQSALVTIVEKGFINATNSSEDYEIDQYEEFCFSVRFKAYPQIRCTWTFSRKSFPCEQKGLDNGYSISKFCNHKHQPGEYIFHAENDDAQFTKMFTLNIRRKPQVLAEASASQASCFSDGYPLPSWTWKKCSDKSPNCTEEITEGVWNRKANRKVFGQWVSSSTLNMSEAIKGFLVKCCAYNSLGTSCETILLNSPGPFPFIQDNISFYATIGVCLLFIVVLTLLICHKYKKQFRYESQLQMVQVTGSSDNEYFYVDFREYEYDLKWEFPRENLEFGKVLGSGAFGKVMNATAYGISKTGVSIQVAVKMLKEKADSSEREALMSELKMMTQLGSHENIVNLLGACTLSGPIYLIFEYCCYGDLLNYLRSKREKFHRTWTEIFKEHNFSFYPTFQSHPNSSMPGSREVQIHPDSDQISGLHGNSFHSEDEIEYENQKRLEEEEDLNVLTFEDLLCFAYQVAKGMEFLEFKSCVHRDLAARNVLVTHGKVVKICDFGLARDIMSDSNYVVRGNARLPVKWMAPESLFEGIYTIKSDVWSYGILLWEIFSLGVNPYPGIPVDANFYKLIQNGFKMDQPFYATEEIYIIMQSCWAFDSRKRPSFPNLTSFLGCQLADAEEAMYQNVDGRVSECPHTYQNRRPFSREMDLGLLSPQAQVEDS
The assay can be described thus: Inhibition of FLT3 (unknown origin).

The subject of assay [3] is MDA-MB-231. Nature of the assay: Antiproliferative activity against human MDA-MB-231 cells assessed as reduction in cell viability measured after 72 hrs by MTT assay. The note with it: MDA-MB-231, 72 h.
The test system of assay [4] is MDA-MB-231. Nature of the assay: Potency index, ratio of foretinib IC50 to test compound IC50 for antiproliferative activity against human MDA-MB-231 cells. The class given is functional.
Assay [5] deals with Macrophage-stimulating protein receptor (Homo sapiens, UniProt Q04912). Nature of the assay: Inhibition of Ron (unknown origin). A digest of the protocol: (§1)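 HTRF kinase assay with purified kinase protein on preloaded poly(Glu,Tyr) 4:1 substrate, 20 mg/mL. ATP at 10 mM (solution added) in buffer of 50 mM HEPES pH 7.0 with DTT, MgCl₂, MnCl₂ and 0.1% NaN₃. Compounds diluted in 1% DMSO. Reaction ran 30 min at 25 °C. Percent inhibition computed against no-enzyme (min) and full-activity (max) wells. IC50 taken from the inhibition curves.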
Chain of Macrophage-stimulating protein receptor (Q04912 25-304 limits assumed): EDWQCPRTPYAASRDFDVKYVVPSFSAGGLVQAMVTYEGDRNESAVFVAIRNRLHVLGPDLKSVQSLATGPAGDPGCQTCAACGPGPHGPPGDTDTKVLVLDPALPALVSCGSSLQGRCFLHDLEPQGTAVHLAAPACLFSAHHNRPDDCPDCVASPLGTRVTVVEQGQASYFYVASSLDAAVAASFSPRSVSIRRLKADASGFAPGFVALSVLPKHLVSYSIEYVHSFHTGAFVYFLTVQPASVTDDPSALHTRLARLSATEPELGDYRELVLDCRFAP
Chain of Macrophage-stimulating protein receptor (Q04912 310-1400 limits assumed): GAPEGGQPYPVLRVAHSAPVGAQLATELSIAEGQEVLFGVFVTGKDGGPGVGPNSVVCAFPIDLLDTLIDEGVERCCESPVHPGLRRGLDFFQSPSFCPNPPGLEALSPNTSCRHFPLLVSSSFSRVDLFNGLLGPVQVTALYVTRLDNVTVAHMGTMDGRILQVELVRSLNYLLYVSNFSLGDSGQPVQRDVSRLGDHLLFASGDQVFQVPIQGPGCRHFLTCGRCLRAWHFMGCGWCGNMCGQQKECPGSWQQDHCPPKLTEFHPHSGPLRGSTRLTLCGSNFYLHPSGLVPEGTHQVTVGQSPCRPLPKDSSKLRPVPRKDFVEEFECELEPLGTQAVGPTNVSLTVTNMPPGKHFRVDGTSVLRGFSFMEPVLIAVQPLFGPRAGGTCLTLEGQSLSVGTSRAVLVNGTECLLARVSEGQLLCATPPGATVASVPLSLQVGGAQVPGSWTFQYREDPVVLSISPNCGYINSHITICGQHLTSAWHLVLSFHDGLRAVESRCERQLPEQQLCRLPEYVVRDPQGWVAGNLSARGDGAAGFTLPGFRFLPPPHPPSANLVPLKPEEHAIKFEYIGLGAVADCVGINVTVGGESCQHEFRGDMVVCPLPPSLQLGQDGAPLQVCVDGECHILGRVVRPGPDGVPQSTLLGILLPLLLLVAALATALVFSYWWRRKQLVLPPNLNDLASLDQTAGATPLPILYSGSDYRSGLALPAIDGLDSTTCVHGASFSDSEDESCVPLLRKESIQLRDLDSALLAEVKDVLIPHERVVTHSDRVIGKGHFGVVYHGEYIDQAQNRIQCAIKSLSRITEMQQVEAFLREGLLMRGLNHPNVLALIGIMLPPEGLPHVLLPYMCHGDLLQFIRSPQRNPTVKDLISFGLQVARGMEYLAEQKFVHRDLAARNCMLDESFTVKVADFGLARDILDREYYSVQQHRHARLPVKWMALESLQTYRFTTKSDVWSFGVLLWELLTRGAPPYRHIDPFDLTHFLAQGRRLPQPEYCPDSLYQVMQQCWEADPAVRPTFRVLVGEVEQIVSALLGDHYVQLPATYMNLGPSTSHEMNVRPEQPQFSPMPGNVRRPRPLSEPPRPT

The test system of assay [6] is NCI-H460. Nature of the assay: Antiproliferative activity against human NCI-H460 cells assessed as reduction in cell viability hrs by MTT assay. The note with it: TDE = time-dependent effect. The class given is functional, cell-based.
For assay [7], the target named is Vascular endothelial growth factor receptor 2 (Homo sapiens, UniProt P35968). The assay can be described thus: Inhibition of VEGFR2 (unknown origin).
For assay [8], the system named is NCI-H460. Nature of the assay: Potency index, ratio of foretinib IC50 to test compound IC50 for antiproliferative activity against human NCI-H460 cells. The class given is functional.
Assay [9] addresses Mast/stem cell growth factor receptor Kit (Homo sapiens, UniProt P10721). The assay can be described thus: Inhibition of c-Kit (unknown origin). A digest of the protocol: as §1
For assay [10], the system named is HT-29. Nature of the assay: Potency index, ratio of foretinib IC50 to test compound IC50 for antiproliferative activity against human HT-29 cells. The class given is functional.
For assay [11], the system named is HT-29. Nature of the assay: Antiproliferative activity against human HT-29 cells assessed as reduction in cell viability measured after 72 hrs by MTT assay. The note with it: HT-29, 72 h.
The target of assay [12] is Vascular endothelial growth factor receptor 3 (Homo sapiens, UniProt P35916). The assay can be described thus: Inhibition of Flt4 (unknown origin). In a few lines:
as §1

In assay [13] the test system is NCI-H460. Nature of the assay: Antiproliferative activity against human NCI-H460 cells assessed as reduction in cell viability measured after 72 hrs by MTT assay. The note with it: NCI-H460, 72 h. Background: Tetrazolium dyes change colour on reduction, which living cells bring about.
Assay [14] concerns the target Epidermal growth factor receptor (Homo sapiens, UniProt P00533). The assay can be described thus: Inhibition of EGFR (unknown origin). In a few lines:
as §1

The next assay relates to MKN-45. The assay can be described thus: Antiproliferative activity against human MKN-45 cells assessed as reduction in cell viability measured after 72 hrs by MTT assay. The note with it: MKN-45, 72 h.

Molecules are shown by their SMILES.

Chain of Vascular endothelial growth factor receptor 3 (P35916 whole entry): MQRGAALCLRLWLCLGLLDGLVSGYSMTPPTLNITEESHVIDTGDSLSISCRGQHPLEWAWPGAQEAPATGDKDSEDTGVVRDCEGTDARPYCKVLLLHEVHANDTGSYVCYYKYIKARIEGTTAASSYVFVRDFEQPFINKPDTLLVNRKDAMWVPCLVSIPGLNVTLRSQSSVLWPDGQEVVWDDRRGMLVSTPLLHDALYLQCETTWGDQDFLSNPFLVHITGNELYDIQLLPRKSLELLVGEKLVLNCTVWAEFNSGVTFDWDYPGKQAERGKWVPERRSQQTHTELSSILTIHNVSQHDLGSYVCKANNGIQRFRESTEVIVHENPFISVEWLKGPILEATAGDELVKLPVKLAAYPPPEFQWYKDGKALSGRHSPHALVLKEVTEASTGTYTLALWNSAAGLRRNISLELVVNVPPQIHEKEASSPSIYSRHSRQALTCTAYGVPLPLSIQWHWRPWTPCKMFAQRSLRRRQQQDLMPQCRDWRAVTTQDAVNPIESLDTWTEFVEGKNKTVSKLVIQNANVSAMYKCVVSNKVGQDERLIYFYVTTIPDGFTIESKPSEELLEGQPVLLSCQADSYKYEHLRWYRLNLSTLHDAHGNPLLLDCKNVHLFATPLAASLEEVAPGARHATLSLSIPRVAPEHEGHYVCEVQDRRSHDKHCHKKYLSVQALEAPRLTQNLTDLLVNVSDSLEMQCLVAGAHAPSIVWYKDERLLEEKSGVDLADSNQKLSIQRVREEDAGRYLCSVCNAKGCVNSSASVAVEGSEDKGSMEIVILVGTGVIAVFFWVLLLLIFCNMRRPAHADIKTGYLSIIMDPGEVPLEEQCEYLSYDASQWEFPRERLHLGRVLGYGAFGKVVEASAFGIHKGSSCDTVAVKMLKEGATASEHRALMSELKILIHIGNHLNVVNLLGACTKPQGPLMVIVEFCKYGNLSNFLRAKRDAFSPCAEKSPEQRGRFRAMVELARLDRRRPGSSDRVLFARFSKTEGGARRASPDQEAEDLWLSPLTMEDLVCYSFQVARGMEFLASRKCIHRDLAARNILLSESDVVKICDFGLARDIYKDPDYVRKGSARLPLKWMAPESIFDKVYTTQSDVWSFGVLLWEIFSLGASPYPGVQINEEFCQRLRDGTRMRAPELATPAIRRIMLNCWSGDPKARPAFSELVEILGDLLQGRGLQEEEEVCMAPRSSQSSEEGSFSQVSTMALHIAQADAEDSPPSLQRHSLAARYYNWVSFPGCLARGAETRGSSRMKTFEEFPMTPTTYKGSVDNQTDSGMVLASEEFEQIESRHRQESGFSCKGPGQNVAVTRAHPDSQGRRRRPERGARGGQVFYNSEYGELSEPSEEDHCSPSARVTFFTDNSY
Chain of Mast/stem cell growth factor receptor Kit (P10721 whole entry): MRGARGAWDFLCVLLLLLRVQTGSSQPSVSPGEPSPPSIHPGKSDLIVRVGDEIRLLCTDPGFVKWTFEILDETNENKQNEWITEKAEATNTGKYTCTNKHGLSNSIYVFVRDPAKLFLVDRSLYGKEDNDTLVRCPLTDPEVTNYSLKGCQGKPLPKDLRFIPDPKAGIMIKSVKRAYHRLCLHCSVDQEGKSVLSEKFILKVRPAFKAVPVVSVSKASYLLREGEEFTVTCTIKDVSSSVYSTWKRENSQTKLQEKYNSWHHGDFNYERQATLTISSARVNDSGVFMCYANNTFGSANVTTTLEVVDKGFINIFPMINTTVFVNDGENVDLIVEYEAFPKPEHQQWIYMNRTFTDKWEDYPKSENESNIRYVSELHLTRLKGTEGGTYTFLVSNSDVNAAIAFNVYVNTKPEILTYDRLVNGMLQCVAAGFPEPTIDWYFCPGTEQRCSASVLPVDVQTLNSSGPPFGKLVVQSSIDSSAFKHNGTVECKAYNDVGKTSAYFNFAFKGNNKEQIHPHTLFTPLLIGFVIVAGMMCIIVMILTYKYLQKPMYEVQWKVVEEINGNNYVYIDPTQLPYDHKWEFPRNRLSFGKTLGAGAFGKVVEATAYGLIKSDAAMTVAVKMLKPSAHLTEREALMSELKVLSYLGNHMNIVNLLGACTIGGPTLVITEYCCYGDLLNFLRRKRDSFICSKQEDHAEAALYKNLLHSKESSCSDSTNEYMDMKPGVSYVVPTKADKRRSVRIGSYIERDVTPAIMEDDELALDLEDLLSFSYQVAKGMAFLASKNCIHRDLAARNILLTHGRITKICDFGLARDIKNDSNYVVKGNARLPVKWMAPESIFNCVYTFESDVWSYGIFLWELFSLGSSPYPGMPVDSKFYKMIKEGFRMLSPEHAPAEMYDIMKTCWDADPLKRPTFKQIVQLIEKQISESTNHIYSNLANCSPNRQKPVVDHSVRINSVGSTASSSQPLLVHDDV

In turn, `COc1cc2nccc(Oc3ccc(NC(=O)[C@H](OC(=O)c4ccc(F)cc4)C(C)(C)C)cc3F)c2cc1OC` registered an IC50 in assay [1] of 2.56 nM.

With `COc1cc2nccc(Oc3ccc(NC(=O)C(OC(=O)c4ccc(F)cc4)C(C)(C)C)cc3F)c2cc1OC` (racemic), the IC50 in assay [2] stood at 6.15 nM; in the assay with MDA-MB-231 [3], 420 nM; in assay [5], 18.6 nM; in [7] it was 295 nM; in assay [9], 4.42 nM; in assay [1] it was 2.43 nM. Also, the IC50 was 200 nM in the assay on HT-29 [11]; 540 nM in assay [12]; 140 nM in the assay with NCI-H460 [13]; over 10000 nM in assay [14]; 260 nM in the assay on MKN-45. The entries for the “Ratio IC50” value in the assay with MDA-MB-231 [4], with NCI-H460 [8] and in the assay with HT-29 [10] were 1.6, 1.7 and 1.3, respectively. The Activity result with NCI-H460 [6] is “Tde”.

For the molecule `COc1cc2nccc(Oc3ccc(NC(=O)C(C)OC(=O)c4cccs4)cc3F)c2cc1OC` (stereo unspecified), the IC50 in the assay on MDA-MB-231 [3] amounted to 8240 nM; in the assay with HT-29 [11] it was 4020 nM; in the assay with NCI-H460 [13], 2460 nM; in the assay on MKN-45, 6390 nM.

For the molecule `COc1cc2nccc(Oc3ccc(NC(=O)[C@@H](OC(=O)c4ccc(F)cc4)C(C)(C)C)cc3F)c2cc1OC`, in [1], the IC50 was 2.49 nM.
